# What was measured:
# Format in all cases: toxicity, cell-based
# [1] = tested on: Fibroblast; assay: Multiplex assay against human fibroblast
# How it was run: (§1)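 On a CQ1 microscope at 37°C and 5% CO2, live cells were imaged after compound addition. They had been stained at seeding with Hoechst33342, BioTracker Green Microtubule Cytoskeleton Dye, MitoTracker Red and Annexin V Alexa Fluor 680. CellPathfinder machine-learning gating assigned cells to Hoechst high-intensity objects or normal cells, normal cells to healthy, pyknosed or fragmented nuclei, and pyknosed cells to mitotic or apoptotic. Tubulin, mitochondrial-mass and membrane-permeability phenotypes are per cents of healthy-nucleus cells.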
# [2] = tested on: HEK-293T; assay: Multiplex assay against HEK293T; conditions: human; how it was run: as §1
# [3] = tested on: U2OS; assay: Multiplex assay against U2OS; conditions: human; how it was run: as §1
# [4] = 12 h, 1 µM, compound concentration 1 uM, replicate 1
# [5] = 12 h, 1 µM, compound concentration 1 uM, replicate 2
# [6] = 12 h, 10 µM, compound concentration 10 uM, replicate 1
# [7] = 12 h, 10 µM, compound concentration 10 uM, replicate 2
# [8] = 24 h, 1 µM, compound concentration 1 uM, replicate 1
# [9] = 24 h, 1 µM, compound concentration 1 uM, replicate 2
# [10] = 24 h, 10 µM, compound concentration 10 uM, replicate 1
# [11] = 24 h, 10 µM, compound concentration 10 uM, replicate 2
# [12] = 48 h, 1 µM, compound concentration 1 uM, replicate 1
# [13] = 48 h, 1 µM, compound concentration 1 uM, replicate 2
# [14] = 48 h, 10 µM, compound concentration 10 uM, replicate 1
# [15] = 48 h, 10 µM, compound concentration 10 uM, replicate 2
smiles,measurement,setting,value
CC(C)C[C@H](NC(=O)[C@H](Cc1ccccc1)NC(=O)CNC(=O)CNC(=O)[C@@H](N)Cc1ccc(O)cc1)C(=O)O [ENKEPHALIN],Population Apoptotic (%),[1]; [4],68%
same,Population Healthy Nuclei (%),[1]; [4],53%
same,Population Membrane Permeable-Phenotype (%),[1]; [4],26%
same,Population Mitotic Cells (%),[1]; [4],31%
same,Population Pyknosed Nuclei (%),[1]; [4],20%
same,Population Tubulin-Different-Phenotype (%),[1]; [4],57%
same,Total Cell Count,[1]; [4],95
same,Population Healthy Nuclei (%),[1]; [5],82%
same,Population Pyknosed Nuclei (%),[1]; [5],5%
same,Population Tubulin-Different-Phenotype (%),[1]; [5],34%
same,Total Cell Count,[1]; [5],70
same,Population Apoptotic (%),[1]; [6],76%
same,Population Healthy Nuclei (%),[1]; [6],39%
same,Population Membrane Permeable-Phenotype (%),[1]; [6],27%
same,Population Mitotic Cells (%),[1]; [6],23%
same,Population Pyknosed Nuclei (%),[1]; [6],32%
same,Total Cell Count,[1]; [6],130
same,Population Healthy Nuclei (%),[1]; [7],86%
same,Population Tubulin-Different-Phenotype (%),[1]; [7],11%
same,Total Cell Count,[1]; [7],62
same,Population Healthy Nuclei (%),[1]; [8],47%
same,Population Membrane Permeable-Phenotype (%),[1]; [8],23%
same,Population Pyknosed Nuclei (%),[1]; [8],26%
same,Population Tubulin-Different-Phenotype (%),[1]; [8],34%
same,Total Cell Count,[1]; [8],111
same,Population Healthy Nuclei (%),[1]; [9],84%
same,Population Pyknosed Nuclei (%),[1]; [9],5%
same,Population Tubulin-Different-Phenotype (%),[1]; [9],31%
same,Total Cell Count,[1]; [9],68
same,Population Apoptotic (%),[1]; [10],60%
same,Population Healthy Nuclei (%),[1]; [10],52%
same,Population Membrane Permeable-Phenotype (%),[1]; [10],35%
same,Population Mitotic Cells (%),[1]; [10],40%
same,Population Pyknosed Nuclei (%),[1]; [10],22%
same,Total Cell Count,[1]; [10],129
same,Population Healthy Nuclei (%),[1]; [11],86%
same,Population Pyknosed Nuclei (%),[1]; [11],7%
same,Population Tubulin-Different-Phenotype (%),[1]; [11],15%
same,Total Cell Count,[1]; [11],86
same,Population Apoptotic (%),[1]; [12],63%
same,Population Healthy Nuclei (%),[1]; [12],45%
same,Population Membrane Permeable-Phenotype (%),[1]; [12],15%
same,Population Pyknosed Nuclei (%),[1]; [12],22%
same,Total Cell Count,[1]; [12],96
same,Population Apoptotic (%),[1]; [13],100%
same,Population Healthy Nuclei (%),[1]; [13],73%
same,Population Membrane Permeable-Phenotype (%),[1]; [13],22%
same,Population Mitotic Cells (%),[1]; [13],0%
same,Population Pyknosed Nuclei (%),[1]; [13],1%
same,Total Cell Count,[1]; [13],81
same,Population Apoptotic (%),[1]; [14],35%
same,Population Healthy Nuclei (%),[1]; [14],59%
same,Population Membrane Permeable-Phenotype (%),[1]; [14],26%
same,Population Mitotic Cells (%),[1]; [14],64%
same,Population Pyknosed Nuclei (%),[1]; [14],12%
same,Population Tubulin-Different-Phenotype (%),[1]; [14],31%
same,Total Cell Count,[1]; [14],130
same,Population Healthy Nuclei (%),[1]; [15],76%
same,Population Membrane Permeable-Phenotype (%),[1]; [15],18%
same,Population Mitotic Cells (%),[1]; [15],0%
same,Population Pyknosed Nuclei (%),[1]; [15],0%
same,Population Tubulin-Different-Phenotype (%),[1]; [15],24%
same,Total Cell Count,[1]; [15],118
same,Population Apoptotic (%),[2]; [4],45%
same,Population Healthy Nuclei (%),[2]; [4],23%
same,Population Mitochondria Different-Phenotype (%),[2]; [4],76%
same,Population Mitotic Cells (%),[2]; [4],54%
same,Population Pyknosed Nuclei (%),[2]; [4],60%
same,Total Cell Count,[2]; [4],175
same,Population Apoptotic (%),[2]; [5],9%
same,Population Healthy Nuclei (%),[2]; [5],50%
same,Population Mitotic Cells (%),[2]; [5],90%
same,Population Pyknosed Nuclei (%),[2]; [5],43%
same,Total Cell Count,[2]; [5],229
same,Population Apoptotic (%),[2]; [6],40%
same,Population Healthy Nuclei (%),[2]; [6],32%
same,Population Mitochondria Different-Phenotype (%),[2]; [6],84%
same,Population Mitotic Cells (%),[2]; [6],60%
same,Population Pyknosed Nuclei (%),[2]; [6],57%
same,Total Cell Count,[2]; [6],230
same,Population Apoptotic (%),[2]; [7],9%
same,Population Healthy Nuclei (%),[2]; [7],45%
same,Population Mitotic Cells (%),[2]; [7],90%
same,Population Pyknosed Nuclei (%),[2]; [7],50%
same,Total Cell Count,[2]; [7],271
same,Population Healthy Nuclei (%),[2]; [8],21%
same,Population Mitochondria Different-Phenotype (%),[2]; [8],41%
same,Population Normal (%),[2]; [8],80%
same,Population Pyknosed Nuclei (%),[2]; [8],60%
same,Total Cell Count,[2]; [8],175
same,Population Apoptotic (%),[2]; [9],10%
same,Population Healthy Nuclei (%),[2]; [9],66%
same,Population Mitotic Cells (%),[2]; [9],89%
same,Population Pyknosed Nuclei (%),[2]; [9],28%
same,Total Cell Count,[2]; [9],294
same,Population Healthy Nuclei (%),[2]; [10],45%
same,Population Hoechst High Intensity Objects (%),[2]; [10],14%
same,Population Mitotic Cells (%),[2]; [10],51%
same,Population Normal (%),[2]; [10],85%
same,Population Pyknosed Nuclei (%),[2]; [10],45%
same,Total Cell Count,[2]; [10],250
same,Population Apoptotic (%),[2]; [11],7%
same,Population Healthy Nuclei (%),[2]; [11],71%
same,Population Mitotic Cells (%),[2]; [11],92%
same,Population Pyknosed Nuclei (%),[2]; [11],23%
same,Total Cell Count,[2]; [11],374
same,Population Healthy Nuclei (%),[2]; [12],32%
same,Population Hoechst High Intensity Objects (%),[2]; [12],25%
same,Population Mitochondria Different-Phenotype (%),[2]; [12],26%
same,Population Mitotic Cells (%),[2]; [12],51%
same,Population Normal (%),[2]; [12],74%
same,Population Pyknosed Nuclei (%),[2]; [12],46%
same,Total Cell Count,[2]; [12],212
same,Population Apoptotic (%),[2]; [13],9%
same,Population Healthy Nuclei (%),[2]; [13],82%
same,Population Mitotic Cells (%),[2]; [13],90%
same,Population Pyknosed Nuclei (%),[2]; [13],11%
same,Total Cell Count,[2]; [13],546
same,Population Apoptotic (%),[2]; [14],40%
same,Population Healthy Nuclei (%),[2]; [14],62%
same,Population Mitochondria Different-Phenotype (%),[2]; [14],22%
same,Population Mitotic Cells (%),[2]; [14],60%
same,Population Pyknosed Nuclei (%),[2]; [14],27%
same,Total Cell Count,[2]; [14],327
same,Population Apoptotic (%),[2]; [15],18%
same,Population Healthy Nuclei (%),[2]; [15],85%
same,Population Mitochondria Different-Phenotype (%),[2]; [15],4%
same,Population Mitotic Cells (%),[2]; [15],82%
same,Population Pyknosed Nuclei (%),[2]; [15],8%
same,Total Cell Count,[2]; [15],620
same,Population Healthy Nuclei (%),[3]; [4],77%
same,Population Pyknosed Nuclei (%),[3]; [4],10%
same,Population Tubulin-Different-Phenotype (%),[3]; [4],9%
same,Total Cell Count,[3]; [4],216
same,Population Healthy Nuclei (%),[3]; [5],82%
same,Population Pyknosed Nuclei (%),[3]; [5],5%
same,Population Tubulin-Different-Phenotype (%),[3]; [5],34%
same,Total Cell Count,[3]; [5],70
same,Population Healthy Nuclei (%),[3]; [6],78%
same,Population Pyknosed Nuclei (%),[3]; [6],11%
same,Population Tubulin-Different-Phenotype (%),[3]; [6],9%
same,Total Cell Count,[3]; [6],148
same,Population Healthy Nuclei (%),[3]; [7],86%
same,Population Tubulin-Different-Phenotype (%),[3]; [7],11%
same,Total Cell Count,[3]; [7],62
same,Population Healthy Nuclei (%),[3]; [8],82%
same,Population Pyknosed Nuclei (%),[3]; [8],9%
same,Population Tubulin-Different-Phenotype (%),[3]; [8],9%
same,Total Cell Count,[3]; [8],218
same,Population Healthy Nuclei (%),[3]; [9],84%
same,Population Pyknosed Nuclei (%),[3]; [9],5%
same,Population Tubulin-Different-Phenotype (%),[3]; [9],31%
same,Total Cell Count,[3]; [9],68
same,Population Healthy Nuclei (%),[3]; [10],80%
same,Population Pyknosed Nuclei (%),[3]; [10],10%
same,Total Cell Count,[3]; [10],174
same,Population Healthy Nuclei (%),[3]; [11],86%
same,Population Pyknosed Nuclei (%),[3]; [11],7%
same,Population Tubulin-Different-Phenotype (%),[3]; [11],15%
same,Total Cell Count,[3]; [11],86
same,Population Healthy Nuclei (%),[3]; [12],87%
same,Population Pyknosed Nuclei (%),[3]; [12],7%
same,Total Cell Count,[3]; [12],229
same,Population Healthy Nuclei (%),[3]; [13],92%
same,Population Tubulin-Different-Phenotype (%),[3]; [13],31%
same,Total Cell Count,[3]; [13],80
same,Population Healthy Nuclei (%),[3]; [14],84%
same,Population Pyknosed Nuclei (%),[3]; [14],8%
same,Population Tubulin-Different-Phenotype (%),[3]; [14],5%
same,Total Cell Count,[3]; [14],251
same,Population Healthy Nuclei (%),[3]; [15],85%
same,Population Pyknosed Nuclei (%),[3]; [15],6%
same,Population Tubulin-Different-Phenotype (%),[3]; [15],15%
same,Total Cell Count,[3]; [15],131

# Reference: ChEMBL document CHEMBL4689842, “EUbOPEN Chemogenomics Library wave 1” (2021)
